# Assay results from different studies.
# Protocols differ between the studies behind these lines.
SMILES,cell line,assay,setting,quantity,value
Cl.O[C@]12C=C(c3nccc4c3[nH]c3ccccc34)[C@@H]3CCN(CCCC/C=C\CC1)C[C@@]31C[C@@H]3/C=C\CCCCN3[C@H]12,KB,"cell growth or viability, neutral red",48 h,IC50,0.38 µg/mL
COc1cc2[nH]c(C)c(-c3ccc(N(C)C)cc3)c(=O)c2cc1Cl,J774,cell growth or viability,,EC50,> 29.2 µM
COc1ccc2[nH]cc(CCNc3nccc(Nc4cccc5c4ccn5C)n3)c2c1,U-937,"cell growth or viability, fluorescence",72 h,IC50,0.008 µM
COc1cccc2c1C(=O)c1c(O)c3c(c(O)c1C2=O)C[C@@](O)(C(=O)CO)C[C@@H]3O[C@H]1C[C@H](N)[C@H](O)[C@H](C)O1,KB,cell growth or viability,48 h,IC50,1.4 µg/mL
O=C(O)c1cnn(-c2ccccc2)c1OCCCc1c[nH]c2ccccc12,HFF,cell growth or viability,"200 µM, 96 h",inhibition,< 50%
CC1=CC(=O)c2c(O)cccc2C1=O,NCI-H226,"cell growth or viability, SRB",,IC50,3.03 µM
CCCCOC(=O)[C@H]1O[C@@H](O[C@H]2CC[C@]3(C)[C@H]4CC=C5[C@@H]6CC(C)(C)CC[C@]6(C(=O)O[C@@H]6O[C@H](CO)[C@@H](O)[C@H](O)[C@H]6O)CC[C@@]5(C)[C@]4(C)CC[C@H]3C2(C)C)[C@H](O[C@@H]2OC[C@@H](O)[C@H](O)[C@H]2O)[C@@H](O)[C@@H]1O,human Neutrophil,"elastase release, inhibitor",,IC50,> 30 µM
N.N.[Cl][Pt][Cl],Hs 683,"cell growth or viability, MTT",,IC50,1.12 µM
COC(=O)[C@H]1O[C@@H](O[C@H]2CC[C@]3(C)[C@H]4CC=C5[C@@H]6CC(C)(C)CC[C@]6(C(=O)O[C@@H]6O[C@H](CO)[C@@H](O)[C@H](O)[C@H]6O)CC[C@@]5(C)[C@]4(C)CC[C@H]3C2(C)C)[C@H](O)[C@@H](O)[C@@H]1O[C@@H]1O[C@@H](CO)[C@H](O)[C@H]1O,human Neutrophil,"elastase release, inhibitor",,IC50,> 30 µM
Cc1c2ccncc2c(C)c2c1[nH]c1ccccc12,KB,"cell growth or viability, MTT",72 h,IC50,0.22 µg/mL
